According to ChEMBL document CHEMBL4706681, “New 2-Pyrazoline and Hydrazone Derivatives as Potent and Selective Monoamine Oxidase A Inhibitors” (J Med Chem, 2021):
Calls of active or inactive are those of the source. The calls are words filed in the database; no cut-off is given here.

Assays:
[1] = Ex vivo inhibition of MAOA in CD1 mouse brain homogenates assessed as assessed as inhibition of dopamine deamination by measuring DOPAC metabolite levels at 30 mg/kg, po administered as single acute dose via gavage and measured after 1 hr by HPLC analysis (reference value: 1.22 +/- 0.2 ug/g); format: functional
[2] = Cytotoxicity against human HepG2 cells assessed as cell viability at 7.5 uM incubated for 2 hrs by MTT assay relative to control; format: cell-based; details: read-out: Activity
How it was run: (§1)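 HepG2 human hepatoma cells; viability read by MTT assay, with 0.1% DMSO as vehicle control. Viability given as % of control, mean ± SEM (n = 3); p < 0.05 taken as significant.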

[3] = molecular target: T1, Amine oxidase [flavin-containing] A (Homo sapiens, UniProt P21397); assay: Reversible inhibition of human MAO-A assessed as residual enzyme activity at 4 fold IC50 incubated for 15 mins and measured 24 hrs post dialysis by dialysis method relative to control; details: 24.25 h, time 1455 min
T1 sequence (P21397 whole entry): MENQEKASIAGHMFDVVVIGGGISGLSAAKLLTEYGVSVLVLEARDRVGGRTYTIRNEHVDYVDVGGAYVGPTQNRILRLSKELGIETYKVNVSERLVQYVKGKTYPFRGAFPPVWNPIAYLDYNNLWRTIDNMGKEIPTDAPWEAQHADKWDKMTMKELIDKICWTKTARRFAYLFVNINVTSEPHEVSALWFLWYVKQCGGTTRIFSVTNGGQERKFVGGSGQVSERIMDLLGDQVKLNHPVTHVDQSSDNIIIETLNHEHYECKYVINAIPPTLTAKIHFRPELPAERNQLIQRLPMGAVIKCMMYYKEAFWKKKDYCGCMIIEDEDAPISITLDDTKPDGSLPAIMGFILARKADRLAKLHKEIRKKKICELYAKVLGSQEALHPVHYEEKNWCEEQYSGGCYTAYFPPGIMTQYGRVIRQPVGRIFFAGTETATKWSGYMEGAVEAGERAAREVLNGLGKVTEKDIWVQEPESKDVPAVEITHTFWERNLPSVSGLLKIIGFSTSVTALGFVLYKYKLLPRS
How it was run: (§2)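 Dialysed (MWCO 12 000) at 4 °C for 24 h against 100 mM potassium phosphate pH 7.4, 5% sucrose, buffer changed twice. Dialysed and undialysed mixtures assayed together; residual activity from triplicates.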

[4] = Cytotoxicity against human HepG2 cells assessed as cell viability at 30 uM incubated for 2 hrs by MTT assay relative to control; format: cell-based; details: read-out: Activity; how it was run: as §1
[5] = Ex vivo inhibition of MAOA in CD1 mouse brain homogenates assessed as 5-HT levels at 30 mg/kg, po administered as subchronic dose via gavage for 7 days and measured 1 hr post last dose by ELISA kit method (reference value: 0.78 +/- 0.01 ug/g); format: functional; details: time 7 day
[6] = molecular target: T1, Amine oxidase [flavin-containing] A; assay: Reversible inhibition of human MAO-A assessed as residual enzyme activity at 4 fold IC50 incubated for 15 mins and measured before dialysis by dialysis method relative to control; how it was run: as §2
[7] = Ex vivo inhibition of MAOA in CD1 mouse brain homogenates assessed as assessed as inhibition of 5-HT deamination by measuring 5-HIAA metabolite levels at 30 mg/kg, po administered as single acute dose via gavage and measured after 1 hr by HPLC analysis (reference value: 0.28 +/- 0.011 ug/g); format: functional
[8] = Effect on locomotor activity in CD1 mouse assessed as total distance traveled at 30 mg/kg, po administered via gavage for 7 days by open field test; format: ADME, organism-based; details: in vivo, 168 h, time 7 day
How it was run: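 Each mouse placed in the centre of a 50 × 50 × 30 cm black box and video-tracked; total distance travelled over 5 min; n = 8–10.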

Mus musculus [9] = assay: Antidepressant-like activity in CD1 mouse assessed as reduction in immobility time at 30 mg/kg, po administered via gavage as single dose measured after 1 hr by Porsolt-forced swim test; format: functional, organism-based
[10] = Permeability of compound in PBS/EtOH buffer (70:30) at 25 ug/ml incubated for 16 hrs by UV plate reader based PAMPA-BBB
[11] = Ex vivo inhibition of MAOA in CD1 mouse brain homogenates assessed as MAOA level at 30 mg/kg, po administered as subchronic dose via gavage for 7 days and measured 1 hr post last dose by monoamine oxidase assay (reference value: 0.40 +/- 0.005 nmol/min/mg); format: functional; details: time 7 day
Mus musculus [12] = assay: Antidepressant-like activity in CD1 mouse assessed as reduction in immobility time at 30 mg/kg, po administered via gavage for 7 days and measured 1 h post last dose by Porsolt-forced swim test; format: functional, organism-based; details: time 7.0 day
How it was run: (§3)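 Male albino CD-1 mice (20–25 g), 12 h light/dark, food and water ad libitum. Dosed by oral gavage once daily for 7 days in 200 μL 0.5% CMC; vehicle-only controls. […] Forced swim test run 1 h after the last dose. Immobility scored every 60 s over 6 min; n = 8–12.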

[13] = molecular target: T1, Amine oxidase [flavin-containing] A; assay: Inhibition of recombinant human MAO-A expressed in baculovirus infected BTI insect cells using p-tyramine as substrate incubated for 30 mins by Amplex red reagent based fluorescence analysis
[14] = Ex vivo inhibition of MAOA in CD1 mouse brain homogenates assessed as inhibition of 5-HT deamination by measuring 5-HIAA metabolite levels by using at 30 mg/kg, po administered as subchronic dose via gavage for 7 days and measured 1 hr post last dose by HPLC analysis (reference value: 0.18 +/- 0.01 ug/g); format: functional; details: time 7 day
[15] = Selectivity index, ratio of Ki for inhibition of recombinant human MAO-A to Ki for inhibition of recombinant human MAO-B using p-tyramine as substrate
[16] = molecular target: T2, Amine oxidase [flavin-containing] B (Homo sapiens, UniProt P27338); assay: Reversible inhibition of human MAO-B assessed as residual enzyme activity at 4 fold IC50 incubated for 15 mins and measured before dialysis relative to control; how it was run: as §2
T2 sequence (P27338 whole entry): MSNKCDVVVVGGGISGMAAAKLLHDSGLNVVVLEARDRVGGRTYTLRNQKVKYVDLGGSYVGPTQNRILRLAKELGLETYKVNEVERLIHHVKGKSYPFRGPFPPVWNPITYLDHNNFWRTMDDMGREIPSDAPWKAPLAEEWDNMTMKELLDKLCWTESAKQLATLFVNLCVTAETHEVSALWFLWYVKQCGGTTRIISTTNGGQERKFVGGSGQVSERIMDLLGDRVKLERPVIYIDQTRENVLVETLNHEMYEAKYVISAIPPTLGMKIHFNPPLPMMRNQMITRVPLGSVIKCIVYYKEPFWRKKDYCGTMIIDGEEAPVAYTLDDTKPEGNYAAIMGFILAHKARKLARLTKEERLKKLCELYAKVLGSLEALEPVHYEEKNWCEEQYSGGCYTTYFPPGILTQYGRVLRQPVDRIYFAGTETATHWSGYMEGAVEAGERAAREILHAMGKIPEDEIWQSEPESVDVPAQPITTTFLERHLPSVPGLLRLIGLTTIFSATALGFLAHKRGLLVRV

[17] = Ex vivo inhibition of MAOA in CD1 mouse brain homogenates assessed as MAOA level at 30 mg/kg, po administered as single acute dose via gavage and measured after 1 hr by monoamine oxidase assay (reference value: 0.40 +/- 0.012 nmol/min/mg); format: functional
[18] = molecular target: T2, Amine oxidase [flavin-containing] B; assay: Inhibition of recombinant human MAO-B expressed in baculovirus infected BTI insect cells using p-tyramine as substrate incubated for 30 mins by Amplex red reagent based fluorescence analysis; format: cell-based
[19] = molecular target: T2, Amine oxidase [flavin-containing] B; assay: Reversible inhibition of human MAO-B assessed as residual enzyme activity at 4 fold IC50 incubated for 15 mins and measured 24 hrs post dialysis relative to control; details: 24.25 h, time 1455 min; how it was run: as §2
[20] = Ex vivo inhibition of MAOA in CD1 mouse brain homogenates assessed as dopamine levels at 30 mg/kg, po administered as single acute dose via gavage and measured after 1 hr by ELISA kit method (reference value: 7.08 +/- 0.58 ug/g); format: functional
[21] = Ex vivo inhibition of MAOA in CD1 mouse brain homogenates assessed as 5-HT levels at 30 mg/kg, po administered as single acute dose via gavage and measured after 1 hr by ELISA kit method (reference value: 0.80 +/- 0.006 ug/g); format: functional
[22] = Cytotoxicity against human HepG2 cells assessed as cell viability at 15 uM incubated for 2 hrs by MTT assay relative to control; format: cell-based; details: read-out: Activity; how it was run: as §1
Mus musculus [23] = assay: Antidepressant-like activity in CD1 mouse assessed as maximum efficacy at 20 mg/kg, po administered as subchronic dose gavage for 7 days and measured 1 h post last dose by Porsolt-forced swim test; format: functional, organism-based; details: time 7.0 day; how it was run: as §3
[24] = molecular target: T1, Amine oxidase [flavin-containing] A; assay: Irreversible inhibition of human MAO-A assessed as residual enzyme activity at 4 fold IC50 incubated for 15 mins and measured before dialysis relative to control
How it was run: (§4)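 Recombinant hMAO-A (1 U/mL) was preincubated with inhibitor for 15 min at 37 °C in 0.05 M potassium phosphate, pH 7.4, with 5% sucrose and 1% DMSO. It was then dialyzed at 4 °C against 100 mM potassium phosphate, pH 7.4, 5% sucrose (12 000 MWCO), with buffer replaced twice over 24 h. Dialyzed and undialyzed mixtures were assayed together for MAO-A activity, in triplicate; residual activity is given as mean ± SEM.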

[25] = molecular target: T1, Amine oxidase [flavin-containing] A; assay: Irreversible inhibition of human MAO-A assessed as residual enzyme activity at 4 fold IC50 incubated for 15 mins and measured 24 hrs post dialysis relative to control; details: 24.25 h, time 1455 min; how it was run: as §4

Structure (SMILES): COc1cccc(C2CC(c3ccccc3)=NN2C(=O)Cn2c(=O)oc3ccccc32)c1 (centres undefined)
- Activity [1]: 1.23 µg/g
- viability at 2 h, 7.5 µM [2]: 96.2%
- Activity [3]: 91.74%
- viability at 2 h, 30 µM [4]: 77.3%
- Activity [5]: 1.01 µg/g
- Activity [6]: 24.55%
- Activity [7]: 0.32 µg/g
- Activity [8]: Non-Toxic
- Activity (Mus musculus [9]): inactive
- Papp at 16 h, 25 ug/ml [10]: 8.9 ×10⁻⁶ cm/s
- Activity [11]: 0.29 nmol/min/mg
- Activity (Mus musculus [12]): Active
- Ki [13]: 0.008 µM
- Activity [14]: 0.24 µg/g
- Ratio Ki [15]: 0.00097
- Activity [16]: 85%
- Activity [17]: 0.31 nmol/min/mg
- Ki [18]: 8.25 µM
- Activity [19]: 92.25%
- Activity [20]: 7.08 µg/g
- Activity [21]: 0.88 µg/g
- viability at 2 h, 15 µM [22]: 88.3%

Structure (SMILES): COc1ccc(C2=NN(C(=O)Cn3c(=O)oc4ccccc43)C(c3ccccc3Cl)C2)cc1 (centres undefined)
- Activity [1]: 1.24 µg/g
- viability at 2 h, 7.5 µM [2]: 91.2%
- Activity [3]: 90.16%
- viability at 2 h, 30 µM [4]: 85%
- Activity [5]: 1.19 µg/g
- Activity [6]: 18.11%
- Activity [7]: 0.35 µg/g
- Activity [8]: Non-Toxic
- Activity (Mus musculus [9]): Active
- Papp at 16 h, 25 ug/ml [10]: 11 ×10⁻⁶ cm/s
- Activity [11]: 0.24 nmol/min/mg
- Activity (Mus musculus [12]): Active
- Ki [13]: 0.001 µM
- Activity [14]: 0.31 µg/g
- Ratio Ki [15]: 8 10^-4No_unit
- Activity [16]: 78.2%
- Activity [17]: 0.25 nmol/min/mg
- Ki [18]: 1.25 µM
- Activity [19]: 91.5%
- Activity [20]: 7.1 µg/g
- Activity [21]: 0.98 µg/g
- viability at 2 h, 15 µM [22]: 90%

Structure (SMILES): COc1ccc(C2CC(c3ccccc3)=NN2C(=O)Cn2c(=O)oc3ccccc32)cc1OC (centres undefined)
- Activity [1]: 1.23 µg/g
- viability at 2 h, 7.5 µM [2]: 90.4%
- Activity [3]: 94%
- viability at 2 h, 30 µM [4]: 85.3%
- Activity [5]: 1.04 µg/g
- Activity [6]: 23.11%
- Activity [7]: 0.32 µg/g
- Activity [8]: Non-Toxic
- Activity (Mus musculus [9]): inactive
- Papp at 16 h, 25 ug/ml [10]: 9.44 ×10⁻⁶ cm/s
- Activity [11]: 0.27 nmol/min/mg
- Activity (Mus musculus [12]): Active
- Ki [13]: 0.009 µM
- Activity [14]: 0.24 µg/g
- Ratio Ki [15]: 4.55 10^-5No_unit
- Activity [16]: 78.9%
- Activity [17]: 0.28 nmol/min/mg
- Ki [18]: 20 µM
- Activity [19]: 94.8%
- Activity [20]: 7.08 µg/g
- Activity [21]: 0.91 µg/g
- viability at 2 h, 15 µM [22]: 88.2%

Structure (SMILES): COc1ccc(C(/C=C/c2cccc(OC)c2OC)=N/NC(=O)Cn2c(=O)oc3ccc(Cl)cc32)cc1
- viability at 2 h, 7.5 µM [2]: 118%
- Activity [3]: 93.57%
- viability at 2 h, 30 µM [4]: 88.5%
- Activity (Mus musculus [23]): inactive
- Activity [6]: 20.16%
- Activity [8]: Non-Toxic
- Activity (Mus musculus [9]): Active
- Activity (Mus musculus [12]): Active
- Ki [13]: 0.01 µM
- Activity [16]: 82.37%
- Ki [18]: 1850 µM
- Activity [19]: 95.21%
- viability at 2 h, 15 µM [22]: 99.1%

Structure (SMILES): C#CCN(C)[C@H](C)Cc1ccccc1 [SELEGILINE]
- viability at 2 h, 7.5 µM [2]: 90%
- Activity [24]: 89.96%
- viability at 2 h, 30 µM [4]: 84%
- Activity [25]: 90.01%
- viability at 2 h, 15 µM [22]: 87.2%
